# Results taken from ChEMBL document CHEMBL5653631, “A Potent and Selective ULK1 Inhibitor Suppresses Autophagy and Sensitizes Cancer Cells to Nutrient Stress” (iScience, 2018).
# Key:
# [1] = biological target: Serine/threonine-protein kinase 32C (Homo sapiens) (UniProt Q86UX6); assay: Inhibition of human recombinant YANK3 at 40 nM related to control ULK1
# [2] = biological target: BDNF/NT-3 growth factors receptor (Homo sapiens) (UniProt Q16620); assay: Inhibition of human recombinant TRKB at 40 nM related to control ULK1
# [3] = biological target: Mast/stem cell growth factor receptor Kit (Homo sapiens) (UniProt P10721); assay: Inhibition of human recombinant KIT at 40 nM in presence of ATP by radiometric assay relative to control
# [4] = biological target: Cyclin-dependent kinase 9 (Homo sapiens) (UniProt P50750); assay: Inhibition of human recombinant CDK9 at 40 nM in presence of ATP by radiometric assay relative to control
# [5] = biological target: Cyclin-dependent kinase 7 (Homo sapiens) (UniProt P50613); assay: Inhibition of human recombinant CDK7 at 40 nM in presence of ATP by radiometric assay relative to control
# [6] = biological target: Calcium/calmodulin-dependent protein kinase type 1 (Homo sapiens) (UniProt Q14012); assay: Inhibition of human recombinant CaMK1a at 40 nM related to control ULK1
# [7] = biological target: Serine/threonine-protein kinase pim-1 (Homo sapiens) (UniProt P11309); assay: Inhibition of human recombinant PIM1 at 40 nM related to control ULK1
# [8] = biological target: Serine/threonine-protein kinase 26 (Homo sapiens) (UniProt Q9P289); assay: Inhibition of human recombinant MST4 at 40 nM related to control ULK1
# [9] = biological target: MAP/microtubule affinity-regulating kinase 3 (Homo sapiens) (UniProt P27448); assay: Inhibition of human recombinant MARK3 at 40 nM in presence of ATP by radiometric assay relative to control
# [10] = biological target: DNA-PK/Ku70/Ku85 (Homo sapiens) (UniProt P78527+P12956+P13010); assay: Inhibition of human recombinant DNAPK at 40 nM in presence of ATP by radiometric assay relative to control; assay type: protein-complex assay
# [11] = biological target: Rho-associated protein kinase 2 (Homo sapiens) (UniProt O75116); assay: Inhibition of human recombinant ROCK2 at 40 nM in presence of ATP by radiometric assay relative to control
# [12] = biological target: Misshapen-like kinase 1 (Homo sapiens) (UniProt Q8N4C8); assay: Inhibition of human recombinant MINK at 15 nM in presence of ATP by radiometric assay relative to control
# [13] = biological target: Protein kinase C delta type (Homo sapiens) (UniProt Q05655); assay: Inhibition of human recombinant PKCd at 15 nM in presence of ATP by radiometric assay relative to control
# [14] = biological target: Serine/threonine-protein kinase PAK 2 (Homo sapiens) (UniProt Q13177); assay: Inhibition of human recombinant PAK2 at 15 nM related to control ULK1
# [15] = biological target: Tyrosine-protein kinase Blk (Homo sapiens) (UniProt P51451); assay: Inhibition of human recombinant BLK at 15 nM related to control ULK1
# [16] = biological target: Tyrosine-protein kinase Tec (Homo sapiens) (UniProt P42680); assay: Inhibition of human recombinant TEC at 15 nM in presence of ATP by radiometric assay relative to control
# [17] = biological target: T1, Beta-adrenergic receptor kinase 1 (Homo sapiens) (UniProt P25098); assay: Inhibition of human recombinant BARK1 at 15 nM in presence of ATP by radiometric assay relative to control
# T1 sequence (whole entry): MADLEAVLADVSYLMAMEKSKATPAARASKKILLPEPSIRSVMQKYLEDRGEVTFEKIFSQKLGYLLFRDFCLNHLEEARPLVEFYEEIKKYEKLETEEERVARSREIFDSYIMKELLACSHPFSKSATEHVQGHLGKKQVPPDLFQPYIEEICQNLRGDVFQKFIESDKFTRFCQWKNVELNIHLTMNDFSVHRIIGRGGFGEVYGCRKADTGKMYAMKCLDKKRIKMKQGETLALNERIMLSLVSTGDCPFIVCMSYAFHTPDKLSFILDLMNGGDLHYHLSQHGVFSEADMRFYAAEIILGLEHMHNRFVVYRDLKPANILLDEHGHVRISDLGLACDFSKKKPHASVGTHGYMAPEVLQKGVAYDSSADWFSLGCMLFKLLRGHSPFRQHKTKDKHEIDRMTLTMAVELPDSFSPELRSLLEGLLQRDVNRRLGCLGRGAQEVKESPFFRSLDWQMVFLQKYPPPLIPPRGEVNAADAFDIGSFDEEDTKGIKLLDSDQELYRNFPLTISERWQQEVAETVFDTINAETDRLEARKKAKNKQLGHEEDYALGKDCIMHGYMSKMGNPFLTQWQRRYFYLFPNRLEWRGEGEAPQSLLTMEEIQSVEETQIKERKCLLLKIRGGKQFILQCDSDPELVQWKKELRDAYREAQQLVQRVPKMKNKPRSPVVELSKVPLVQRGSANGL
# Method in brief: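 Part of a radiometric in vitro activity panel of 327 recombinant human kinases. Each kinase was tested in duplicate at one inhibitor concentration. Activity remaining was expressed as a percentage of the vehicle control, and percent inhibition was taken as 100 minus that value.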
# [18] = biological target: Serine/threonine-protein kinase 24 (Homo sapiens) (UniProt Q9Y6E0); assay: Inhibition of human recombinant MST3 at 15 nM in presence of ATP by radiometric assay relative to control
# [19] = biological target: Myosin light chain kinase, smooth muscle (Homo sapiens) (UniProt Q15746); assay: Inhibition of human recombinant smMLCK at 15 nM related to control ULK1
# [20] = biological target: Cell division cycle 7-related protein kinase (Homo sapiens) (UniProt O00311); assay: Inhibition of human recombinant CDC7 at 500 nM related to control ULK1
# [21] = biological target: Mitogen-activated protein kinase 1 (Homo sapiens) (UniProt P28482); assay: Inhibition of human recombinant Erk2 at 500 nM in presence of ATP by radiometric assay relative to control
# [22] = biological target: Hepatocyte growth factor receptor (Homo sapiens) (UniProt P08581); assay: Inhibition of human recombinant MET at 500 nM related to control ULK1
# [23] = biological target: Serine-protein kinase ATM (Homo sapiens) (UniProt Q13315); assay: Inhibition of human recombinant ATM at 500 nM related to control ULK1
# Method in brief: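 Panel of 327 recombinant human kinases, each assayed in vitro by radiometric activity assay in duplicate at a single inhibitor concentration per compound, chosen with reference to its ULK1 inhibition. Activity remaining was expressed as percent of vehicle control, and percent inhibition was calculated as 100 minus percent activity remaining.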
# Sequence of Mast/stem cell growth factor receptor Kit (Homo sapiens) (P10721 whole entry): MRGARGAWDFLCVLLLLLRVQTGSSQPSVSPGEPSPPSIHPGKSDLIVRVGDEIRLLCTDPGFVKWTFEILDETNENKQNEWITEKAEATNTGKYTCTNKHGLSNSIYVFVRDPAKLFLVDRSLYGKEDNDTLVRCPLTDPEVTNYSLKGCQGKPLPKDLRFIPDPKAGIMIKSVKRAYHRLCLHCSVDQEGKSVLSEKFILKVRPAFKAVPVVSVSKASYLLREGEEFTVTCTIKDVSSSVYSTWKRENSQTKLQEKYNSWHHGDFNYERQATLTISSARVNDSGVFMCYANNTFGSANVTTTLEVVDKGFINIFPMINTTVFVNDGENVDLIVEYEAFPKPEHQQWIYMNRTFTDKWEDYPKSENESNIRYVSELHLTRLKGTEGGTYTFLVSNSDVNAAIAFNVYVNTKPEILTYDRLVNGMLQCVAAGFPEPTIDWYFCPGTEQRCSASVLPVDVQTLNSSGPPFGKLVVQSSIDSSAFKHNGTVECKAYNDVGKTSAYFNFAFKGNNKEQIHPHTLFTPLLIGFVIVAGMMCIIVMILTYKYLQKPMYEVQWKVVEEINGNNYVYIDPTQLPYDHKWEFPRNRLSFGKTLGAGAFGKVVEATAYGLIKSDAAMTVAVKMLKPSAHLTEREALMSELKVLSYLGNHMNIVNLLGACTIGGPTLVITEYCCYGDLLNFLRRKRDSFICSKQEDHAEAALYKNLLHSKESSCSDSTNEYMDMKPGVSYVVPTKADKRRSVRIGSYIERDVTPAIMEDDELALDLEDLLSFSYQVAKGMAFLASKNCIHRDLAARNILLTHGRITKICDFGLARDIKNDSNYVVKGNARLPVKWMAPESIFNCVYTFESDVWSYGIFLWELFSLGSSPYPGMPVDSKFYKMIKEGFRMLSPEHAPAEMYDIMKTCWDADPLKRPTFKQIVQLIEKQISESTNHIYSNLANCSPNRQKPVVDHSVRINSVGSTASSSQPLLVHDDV
# Sequence of Calcium/calmodulin-dependent protein kinase type 1 (Homo sapiens) (Q14012 whole entry, looked up): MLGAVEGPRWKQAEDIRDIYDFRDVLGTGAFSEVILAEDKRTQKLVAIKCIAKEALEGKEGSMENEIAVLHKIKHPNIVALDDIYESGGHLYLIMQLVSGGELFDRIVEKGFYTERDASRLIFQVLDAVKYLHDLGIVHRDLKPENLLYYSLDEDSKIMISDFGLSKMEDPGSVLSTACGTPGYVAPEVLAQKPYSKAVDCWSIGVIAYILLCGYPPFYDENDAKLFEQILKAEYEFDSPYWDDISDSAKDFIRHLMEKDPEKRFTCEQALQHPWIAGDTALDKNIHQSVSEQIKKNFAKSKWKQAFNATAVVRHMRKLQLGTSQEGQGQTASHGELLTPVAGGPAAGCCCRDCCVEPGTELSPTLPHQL
# Sequence of Serine-protein kinase ATM (Homo sapiens) (Q13315 whole entry): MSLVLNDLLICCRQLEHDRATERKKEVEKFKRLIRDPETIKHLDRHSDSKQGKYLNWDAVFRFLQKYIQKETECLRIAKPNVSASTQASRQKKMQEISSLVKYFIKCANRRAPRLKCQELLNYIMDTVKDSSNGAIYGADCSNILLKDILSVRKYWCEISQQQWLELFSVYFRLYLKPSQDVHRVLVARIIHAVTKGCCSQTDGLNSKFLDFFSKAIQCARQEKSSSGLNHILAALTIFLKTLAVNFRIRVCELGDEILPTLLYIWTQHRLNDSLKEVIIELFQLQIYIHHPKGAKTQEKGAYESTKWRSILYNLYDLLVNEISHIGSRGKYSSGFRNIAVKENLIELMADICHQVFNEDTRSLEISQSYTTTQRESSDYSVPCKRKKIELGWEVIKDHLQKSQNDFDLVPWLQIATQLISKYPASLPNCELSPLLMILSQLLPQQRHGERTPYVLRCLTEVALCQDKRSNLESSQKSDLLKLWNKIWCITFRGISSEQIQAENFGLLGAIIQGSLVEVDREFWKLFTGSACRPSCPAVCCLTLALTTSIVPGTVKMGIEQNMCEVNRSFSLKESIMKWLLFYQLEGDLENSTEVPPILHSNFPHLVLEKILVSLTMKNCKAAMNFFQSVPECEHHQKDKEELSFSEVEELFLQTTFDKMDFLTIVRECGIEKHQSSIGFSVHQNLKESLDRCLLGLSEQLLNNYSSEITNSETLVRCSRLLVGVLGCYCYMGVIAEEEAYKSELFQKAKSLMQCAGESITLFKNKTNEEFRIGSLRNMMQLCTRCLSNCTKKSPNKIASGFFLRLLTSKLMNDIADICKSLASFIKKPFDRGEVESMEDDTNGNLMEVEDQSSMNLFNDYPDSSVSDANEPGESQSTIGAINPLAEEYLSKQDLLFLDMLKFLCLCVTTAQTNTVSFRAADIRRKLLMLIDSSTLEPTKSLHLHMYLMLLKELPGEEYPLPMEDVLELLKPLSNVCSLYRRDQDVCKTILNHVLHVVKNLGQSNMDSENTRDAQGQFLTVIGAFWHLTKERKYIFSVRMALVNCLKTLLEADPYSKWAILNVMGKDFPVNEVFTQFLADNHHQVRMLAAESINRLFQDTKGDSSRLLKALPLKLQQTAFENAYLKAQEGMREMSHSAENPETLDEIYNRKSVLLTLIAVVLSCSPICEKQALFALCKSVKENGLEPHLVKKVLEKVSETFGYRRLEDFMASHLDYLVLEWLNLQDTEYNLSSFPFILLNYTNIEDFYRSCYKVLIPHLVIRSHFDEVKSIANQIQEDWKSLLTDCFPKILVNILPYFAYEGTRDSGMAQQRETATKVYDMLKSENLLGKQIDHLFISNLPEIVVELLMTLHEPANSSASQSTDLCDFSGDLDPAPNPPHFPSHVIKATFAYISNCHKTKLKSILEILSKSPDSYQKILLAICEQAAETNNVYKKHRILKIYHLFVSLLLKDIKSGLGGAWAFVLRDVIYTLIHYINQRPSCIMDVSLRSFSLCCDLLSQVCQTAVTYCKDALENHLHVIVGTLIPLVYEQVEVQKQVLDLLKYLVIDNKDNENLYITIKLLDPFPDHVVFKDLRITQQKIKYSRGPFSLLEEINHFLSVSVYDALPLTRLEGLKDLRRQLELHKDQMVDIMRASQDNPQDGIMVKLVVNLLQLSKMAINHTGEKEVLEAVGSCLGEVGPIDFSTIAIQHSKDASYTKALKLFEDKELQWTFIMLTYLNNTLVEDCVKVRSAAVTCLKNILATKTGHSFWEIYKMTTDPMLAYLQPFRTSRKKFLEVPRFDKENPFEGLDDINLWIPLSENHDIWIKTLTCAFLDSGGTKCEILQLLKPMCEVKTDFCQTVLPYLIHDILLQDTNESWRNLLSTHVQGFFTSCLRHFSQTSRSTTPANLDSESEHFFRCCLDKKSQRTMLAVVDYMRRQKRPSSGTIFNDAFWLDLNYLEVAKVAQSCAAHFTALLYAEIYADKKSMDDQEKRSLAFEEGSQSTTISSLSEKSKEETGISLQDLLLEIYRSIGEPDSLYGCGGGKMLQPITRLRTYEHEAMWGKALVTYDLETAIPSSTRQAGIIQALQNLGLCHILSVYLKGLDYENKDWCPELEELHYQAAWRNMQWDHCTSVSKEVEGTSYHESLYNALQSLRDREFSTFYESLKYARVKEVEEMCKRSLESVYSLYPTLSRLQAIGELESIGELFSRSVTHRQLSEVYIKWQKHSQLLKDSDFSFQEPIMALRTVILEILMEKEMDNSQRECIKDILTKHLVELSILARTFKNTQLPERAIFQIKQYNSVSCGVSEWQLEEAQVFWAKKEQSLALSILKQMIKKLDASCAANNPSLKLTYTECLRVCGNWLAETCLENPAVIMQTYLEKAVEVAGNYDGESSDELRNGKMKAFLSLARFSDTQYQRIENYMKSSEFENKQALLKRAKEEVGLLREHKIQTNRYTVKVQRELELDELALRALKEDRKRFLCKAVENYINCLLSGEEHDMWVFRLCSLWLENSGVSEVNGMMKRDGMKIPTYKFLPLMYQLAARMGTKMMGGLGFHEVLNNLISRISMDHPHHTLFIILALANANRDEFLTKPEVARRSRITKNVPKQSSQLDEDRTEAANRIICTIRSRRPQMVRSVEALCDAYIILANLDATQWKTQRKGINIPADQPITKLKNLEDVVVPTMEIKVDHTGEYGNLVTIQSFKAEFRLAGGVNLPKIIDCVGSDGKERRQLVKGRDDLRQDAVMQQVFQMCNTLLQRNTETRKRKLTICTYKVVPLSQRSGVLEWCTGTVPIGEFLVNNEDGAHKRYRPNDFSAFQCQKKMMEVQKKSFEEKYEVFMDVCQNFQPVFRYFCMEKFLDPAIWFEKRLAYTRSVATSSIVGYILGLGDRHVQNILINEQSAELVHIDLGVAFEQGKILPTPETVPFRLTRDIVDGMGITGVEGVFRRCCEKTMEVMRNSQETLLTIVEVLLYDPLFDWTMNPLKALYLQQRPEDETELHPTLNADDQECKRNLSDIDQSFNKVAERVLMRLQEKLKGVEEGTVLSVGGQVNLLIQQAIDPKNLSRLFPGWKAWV
# Sequence of Serine/threonine-protein kinase 26 (Homo sapiens) (Q9P289 2-416 limits assumed): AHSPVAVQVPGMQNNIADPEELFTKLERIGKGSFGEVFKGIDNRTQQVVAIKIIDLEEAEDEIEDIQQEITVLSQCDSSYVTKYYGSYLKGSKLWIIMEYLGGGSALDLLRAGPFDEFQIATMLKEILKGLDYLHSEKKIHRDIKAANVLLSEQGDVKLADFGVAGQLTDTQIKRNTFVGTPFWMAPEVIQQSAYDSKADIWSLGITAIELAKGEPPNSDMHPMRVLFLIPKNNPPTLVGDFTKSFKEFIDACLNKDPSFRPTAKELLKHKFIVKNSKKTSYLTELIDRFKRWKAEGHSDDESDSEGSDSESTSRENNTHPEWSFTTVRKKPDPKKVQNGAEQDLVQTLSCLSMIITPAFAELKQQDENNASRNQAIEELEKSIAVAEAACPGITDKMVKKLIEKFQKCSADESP
# Sequence of Serine/threonine-protein kinase pim-1 (Homo sapiens) (P11309 whole entry, looked up): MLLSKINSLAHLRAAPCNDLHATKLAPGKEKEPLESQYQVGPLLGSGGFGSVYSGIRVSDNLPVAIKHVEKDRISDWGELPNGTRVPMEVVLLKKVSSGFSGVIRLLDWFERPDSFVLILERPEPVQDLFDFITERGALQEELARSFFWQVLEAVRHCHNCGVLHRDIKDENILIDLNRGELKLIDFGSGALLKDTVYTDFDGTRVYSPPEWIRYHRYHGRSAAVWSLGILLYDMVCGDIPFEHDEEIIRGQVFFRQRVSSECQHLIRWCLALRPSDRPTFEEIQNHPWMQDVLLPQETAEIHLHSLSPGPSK
compound,measurement,setting,value
O=C(N[C@@H](C1CC1)C(F)(F)F)c1cc(-c2cnn3cc(-c4ccc(F)cc4)cnc23)cs1,fold change (FC),[1],0.07
same,fold change (FC),[2],0.26
same,inhibition,[3],0%
same,inhibition,[4],0%
same,inhibition,[5],23%
same,fold change (FC),[6],0
same,fold change (FC),[7],0.07
same,fold change (FC),[8],0
same,inhibition,[9],15%
same,inhibition,[10],9%
same,inhibition,[11],2%
CC(C)[C@H](NC(=O)c1cc(-c2cnn3cc(-c4ccc(OCCN5CCCCC5)cc4)cnc23)cs1)C(F)(F)F,inhibition,[12],4%
same,inhibition,[13],0%
same,fold change (FC),[14],0
same,fold change (FC),[15],0.11
same,inhibition,[16],0%
same,inhibition,[17],0%
same,inhibition,[18],0%
same,fold change (FC),[19],0
CNC(=O)c1ccccc1Oc1nc(Nc2cc(OC)c(OC)c(OC)c2)ncc1Br,fold change (FC),[20],0
same,inhibition,[21],0%
same,fold change (FC),[22],0.43
same,fold change (FC),[23],0.03
